{"source": "paper PMC4065287", "about": "(Diabetes Therapy, 2014)", "key": {"[1]": {"tested_on": "CD-1 mice", "conditions": "2-year study; cited from earlier work"}, "[2]": {"tested_on": "SD rats", "conditions": "cited from earlier work"}, "[3]": {"tested_on": "SGLT2", "conditions": "cited from earlier work"}, "[4]": {"tested_on": "Chinese hamster ovary (CHO) cells"}, "[5]": {"conditions": "2-year rodent carcinogenicity studies"}, "[6]": {"tested_on": "EJ-1 tumor xenografts", "assay": "In vivo mouse xenograft study, EJ-1", "design": "species or system athymic nude mice"}, "[7]": {"conditions": "human plasma after 10 mg MRHD of dapagliflozin; cited from earlier work"}, "[8]": {"assay": "Urinary exposure extrapolations from bridging studies", "format": "in vivo", "conditions": "mice, rats, and dogs"}, "[9]": {"tested_on": "Harlan SD rats"}, "[10]": {"tested_on": "CD-1 mice", "conditions": "for carcinogenicity: oral gavage up to 24 months"}, "[11]": {"tested_on": "human bladder transitional cell carcinoma (TCC) cell lines (T24, TCCSUP, UM-UC-3, J82, SW780, and EJ-1)", "assay": "In vitro cell proliferation of bladder TCC cell lines with test compounds", "format": "cell-based", "conditions": "0.2, 2, 20 μg/mL, serum-free medium, 72 h", "summary_of_the_method": "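Low-passage TCC lines (<6 months from thaw) were seeded at 20,000 or 40,000 cells/well in RPMI 1640 + 10% FBS. After 24 h adherence and 24 h serum-free, cells got medium-only vehicle or test compound (0.2, 2, 20 μg/mL) serum-free for 72 h. Controls were a return to 10% FBS and continuous serum. Percent confluence was imaged every 2 h to build growth curves.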"}, "[12]": {"tested_on": "Escherichia coli strain WP2 uvrA", "conditions": "maximum concentrations (≤5,000 μg/plate) with or without metabolic activation"}, "[13]": {"assay": "in vivo", "conditions": "both, Sprague-Dawley, rat, plasma, po, 200 mg/kg per day"}, "[14]": {"conditions": "chronic toxicology studies; cited from earlier work"}, "[15]": {"tested_on": "Beagle dogs"}, "[16]": {"tested_on": "more than 330 receptors, enzymes, ion channels, and transporters", "conditions": "cited from earlier work"}, "[17]": {"tested_on": "peripheral blood lymphocytes", "conditions": "up to 200 mg/kg per day for 1 month"}, "[18]": {"conditions": "human subjects, 10 mg dose; cited from earlier work"}, "[19]": {"tested_on": "hormone receptors", "conditions": "cited from earlier work"}, "[20]": {"tested_on": "bone marrow polychromatic erythrocytes"}, "[21]": {"tested_on": "Salmonella typhimurium stains TA98, TA100, TA1535, and TA1537", "conditions": "maximum concentrations (≤5,000 μg/plate) with or without metabolic activation"}, "[22]": {"tested_on": "liver, skeletal muscle, kidney, and adipose tissues", "conditions": "male ZDF rats vs vehicle"}, "[23]": {"conditions": "cited from earlier work"}, "[24]": {"conditions": "cited from earlier work", "remark": "listed apart in the source"}, "[25]": {"tested_on": "primary hepatocyte cultures", "conditions": "single oral dose up to 700 mg/kg"}, "[26]": {"tested_on": "TCC cell lines (T24, TCCSUP, UM-UC-3, J82, and SW780)", "assay": "In vitro cell proliferation of bladder TCC cell lines with increasing glucose", "format": "cell-based, human", "summary_of_the_method": "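Five TCC lines seeded at 40,000 or 80,000 cells/well in RPMI 1640 with 10% FBS, glucose set to 11 (control), 25, 35 or 50 mM. Cells were incubated 145 h in the incubator with live-cell imaging. Percent confluence was read every 2 h and growth curves were built over 145 h.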"}}, "note": "Where “and” joins values, the source holds several entries; their conditions need not be identical. Equal values may be shown once. Entries after “also recorded” stand apart in the source; their conditions may differ. Read-outs that look alike come from different tables or passages of the source."}
{"compound": "Cc1ccc([C@@H]2O[C@H](CO)[C@@H](O)[C@H](O)[C@H]2O)cc1Cc1ccc(-c2ccc(F)cc2)s1", "note": "[canagliflozin]", "values": [{"measurement": "exposure multiple of clinical exposures", "setting": "[1]", "value": 14, "unit": "×"}, {"measurement": "incidence of neoplasms or preneoplastic lesions", "setting": "[1]", "value": "did not increase the incidence"}, {"measurement": "exposure multiple with increased incidence of neoplasms of the adrenals", "setting": "[2]", "value": "≥ 12", "unit": "×"}, {"measurement": "exposure multiple with increased incidence of neoplasms of the renal tubules", "setting": "[2]", "value": "≥ 12", "unit": "×"}, {"measurement": "selectivity for SGLT2 than for SGLT1", "setting": "[3]", "value": 200, "unit": "×"}]}
{"compound": "CCOc1ccc(Cc2cc([C@@H]3O[C@H](CO)[C@@H](O)[C@H](O)[C@H]3O)ccc2Cl)cc1", "note": "[dapagliflozin, (2S,3R,4R,5S,6R)-2-[4-chloro-3-(4-ethoxybenzyl)phenyl]-6-(hydroxymethyl)tetrahydro-2H-pyran-3,4,5-triol]", "values": [{"measurement": "level that produced cytogenetic alterations in vitro", "setting": "[4]", "value": 100, "unit": "µg/mL"}, {"measurement": "chromosomal aberration induction", "setting": "[4]; absence of S9 stimulation", "value": "negative"}, {"measurement": "clastogenic concentrations relative to total C max in humans with MRHD 10 mg", "setting": "[4]; with metabolic stimulation", "value": "≥ 735", "unit": "times"}, {"measurement": "levels of urinary glucose", "setting": "[5]", "value": "~200", "unit": "mM"}, {"measurement": "body weight of treated animals", "setting": "[6]; EJ-1 and UM-UC-3 xenograft mice", "value": "no effect"}, {"measurement": "exposure multiple of human clinical exposures", "setting": "[6]; EJ-1 and UM-UC-3 xenograft mice, parent", "value": "up to 75 ×"}, {"measurement": "growth of tumor xenografts", "setting": "[6]; mouse, in vivo", "value": "no effect; also recorded: similar"}, {"measurement": "maximum observed plasma concentration (C max)", "setting": "[7]", "value": 0.136, "unit": "µg/mL"}, {"measurement": "extrapolated urinary concentrations relative to humans", "setting": "[8]", "value": "> 700", "unit": "×"}, {"measurement": "carcinogenicity", "setting": "[9]; doses up to 10 mg/kg per day", "value": "not carcinogenic"}, {"measurement": "exposure (AUC) multiple relative to human AUC at 10 mg", "setting": "[9]; females 0.5 mg/kg per day", "value": "~9", "unit": "×"}, {"measurement": "exposure (AUC) multiple relative to human AUC at 10 mg", "setting": "[9]; females 2 mg/kg per day", "value": "~34", "unit": "×"}, {"measurement": "microscopic changes in the kidney", "setting": "[9]; males only", "value": "exacerbation in severity of CPN and increased incidence and severity of minimal to marked atypical hyperplasia of renal cortical tubules"}, {"measurement": "neoplasms affecting the renal tubules, adrenal gland, or testicular Leydig cells", "setting": "[9]; rat, in vivo", "value": "no dapagliflozin-related neoplasms"}, {"measurement": "tumors or preneoplastic lesions in the urinary bladder", "setting": "[9]; rat, in vivo", "value": "no indications of any dapagliflozin-related tumors or preneoplastic lesions"}, {"measurement": "exposure (AUC) multiple relative to human AUC at 10 mg", "setting": "[10]; females 2 mg/kg per day", "value": "~11", "unit": "×"}, {"measurement": "exposure (AUC) multiple relative to human AUC at 10 mg", "setting": "[10]; females 10 mg/kg per day", "value": "~52", "unit": "×"}, {"measurement": "exposure (AUC) multiple relative to human AUC at 10 mg", "setting": "[10]; females 20 mg/kg per day", "value": "~105", "unit": "×"}, {"measurement": "carcinogenicity", "setting": "[10]; females, doses ≤20 mg/kg per day", "value": "not carcinogenic"}, {"measurement": "incidence of background tumors or time to onset", "setting": "[10]; lymphoreticular, uterus and cervix, lung, liver neoplasms", "value": "did not increase the incidence"}, {"measurement": "urinary bladder hyperplasia versus control", "setting": "[10]; male mice", "value": "did not increase urinary bladder hyperplasia"}, {"measurement": "exposure (AUC) multiple relative to human AUC at 10 mg", "setting": "[10]; males 5 mg/kg per day", "value": "approximately 4 ×"}, {"measurement": "exposure (AUC) multiple relative to human AUC at 10 mg", "setting": "[10]; males 15 mg/kg per day", "value": "~14", "unit": "×"}, {"measurement": "exposure (AUC) multiple relative to human AUC at 10 mg", "setting": "[10]; males 40 mg/kg per day", "value": "~72", "unit": "×"}, {"measurement": "carcinogenicity", "setting": "[10]; males, doses ≤40 mg/kg per day", "value": "not carcinogenic"}, {"measurement": "in vitro TCC proliferation", "setting": "[11]", "value": "did not affect"}, {"measurement": "bacterial reverse-mutation assay", "setting": "[12]", "value": "negative"}, {"measurement": "Cmax", "setting": "[13]", "value": "63 to 74", "unit": "µg/mL"}, {"measurement": "levels of urinary glucose", "setting": "[14]", "value": "400 to 500", "unit": "mM"}, {"measurement": "proliferative or hyperplastic changes of the urinary bladder", "setting": "[15]; 1 year", "value": "did not show dapagliflozin-related proliferative or hyperplastic changes"}, {"measurement": "exposure multiple of human clinical exposure", "setting": "[15]; 1 year, supratherapeutic doses", "value": "> 3,300 × and > 3,000 ×"}, {"measurement": "urinary glucose excretion", "setting": "[15]; treated dogs (control 5–13 mg per day)", "value": "8,711–32,200 mg per day"}, {"measurement": "off-target interactions", "setting": "[16]", "value": "no off-target interactions"}, {"measurement": "AUC multiple of MRHD", "setting": "[17]", "value": "≤ 2,602 × MRHD"}, {"measurement": "C max multiple of MRHD", "setting": "[17]", "value": "≤ 544", "unit": "× MRHD"}, {"measurement": "clastogenicity in peripheral blood lymphocytes", "setting": "[17]", "value": "no evidence of clastogenicity"}, {"measurement": "urinary glucose, mean", "setting": "[18]", "value": 166, "unit": "mM"}, {"measurement": "binding to hormone receptors", "setting": "[19]", "value": "did not bind"}, {"measurement": "bone marrow micronucleus genotoxicity", "setting": "[20]; 2 weeks, up to 250 mg/kg per day", "value": "not genotoxic"}, {"measurement": "bone marrow micronucleus genotoxicity", "setting": "[20]; 3 days, up to 700 mg/kg per day", "value": "not genotoxic"}, {"measurement": "selectivity for SGLT2 than for SGLT1", "setting": "[3]", "value": "1,200 ×"}, {"measurement": "bacterial reverse-mutation assay", "setting": "[21]", "value": "negative"}, {"measurement": "probe sets showing significant changes", "setting": "[22]", "value": "less than 1%"}, {"measurement": "oral bioavailability", "setting": "[23]", "value": "good"}, {"measurement": "volume of distribution", "setting": "[23]", "value": "high"}, {"measurement": "overall incidence of malignancies and unspecified tumors", "setting": "[24]; July 15, 2011 cutoff (control 1.4%)", "value": 1.5, "unit": "%"}, {"measurement": "urinary bladder tumors, incidence rate", "setting": "[24]; dapagliflozin groups (placebo 0.03)", "value": 0.15}, {"measurement": "urinary bladder tumors, number of cases", "setting": "[24]; dapagliflozin groups (placebo 1)", "value": 9}, {"measurement": "bladder cancer cases, percent of patients", "setting": "[24]; of 5,501 patients, July 15, 2011 cutoff", "value": 0.16, "unit": "%"}, {"measurement": "unscheduled DNA synthesis", "setting": "[25]", "value": "did not induce an increase"}]}
{"compound": "OC[C@H]1OC(O)[C@H](O)[C@@H](O)[C@@H]1O", "note": "(some centres unmarked) [glucose]", "values": [{"measurement": "reduction of growth", "setting": "[26]; J82, 25 mM", "value": 37, "unit": "%"}, {"measurement": "growth", "setting": "[26]; SW780, 25 mM", "value": "did not substantially alter"}, {"measurement": "growth", "setting": "[26]; T24, 25 mM", "value": "did not substantially alter"}, {"measurement": "reduction of growth", "setting": "[26]; T24, 35 mM", "value": 83, "unit": "%"}, {"measurement": "reduction of growth", "setting": "[26]; TCCSUP, 25 mM", "value": 42, "unit": "%"}, {"measurement": "reduction of growth", "setting": "[26]; UM-UC-3, 25 mM", "value": 73, "unit": "%"}, {"measurement": "growth", "setting": "[26]; all cell lines at 35 mM and 50 mM, except T24 at 35 mM", "value": "completely inhibited"}]}
